The results in this text go back to ChEMBL document CHEMBL3297719, “Hybrid dopamine uptake blocker-serotonin releaser ligands: a new twist on transporter-focused therapeutics” (ACS Med Chem Lett, 2014).

Test [1] concerns the target 5-hydroxytryptamine receptor 2B (Homo sapiens) (UniProt P41595). Nature of the test: Agonist activity at human 5HT2C expressed in HEK293 cells at 10 uM by calcium mobilization assay. In kind it is functional, cell-based. On the technique in general: Calcium flux is commonly read through the fluorescence of an indicator in the cells.
Test [2] concerns the target Transporter (Rattus norvegicus) (UniProt Q63380). Nature of the test: Inhibition of NET-mediated norepinephrine uptake in rat synaptosomes. In kind it is subcellular. The following applies: Brain. The procedure, abridged: (§1)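 Synaptosomes prepared from rat brain homogenate. Each compound was run in both the release assay and the uptake-inhibition assay to classify it as a releasing substrate or an uptake inhibitor. Dose-response curves were then completed only for the assigned activity. Values are means ± SD from N = 3 experiments, each performed in triplicate.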

The target of test [3] is T1, Sodium-dependent serotonin transporter (Rattus norvegicus, UniProt P31652). The test can be described thus: Induction of SERT-mediated serotonin release in rat synaptosomes. In kind it is subcellular, Brain. The procedure, abridged:
as §1

The target in test [4] is 5-hydroxytryptamine receptor 2A (Homo sapiens) (UniProt P28223). Nature of the test: Agonist activity at human 5HT2A expressed in HEK293 cells at 10 uM by calcium mobilization assay. In kind it is functional, cell-based.
For test [5] the target is unchanged. Nature of the test: Agonist activity at human 5HT2A expressed in CHOK1 cells at 10 uM after 3 hrs by beta-arrestin recruitment assay. As to conditions: CHO-K1. In kind it is cell-based. (Arrestin recruitment assays detect the binding of arrestin to an activated receptor.)
For test [6], the target named is T2, 5-hydroxytryptamine receptor 1A (Homo sapiens) (UniProt P08908).
T2 sequence (whole entry): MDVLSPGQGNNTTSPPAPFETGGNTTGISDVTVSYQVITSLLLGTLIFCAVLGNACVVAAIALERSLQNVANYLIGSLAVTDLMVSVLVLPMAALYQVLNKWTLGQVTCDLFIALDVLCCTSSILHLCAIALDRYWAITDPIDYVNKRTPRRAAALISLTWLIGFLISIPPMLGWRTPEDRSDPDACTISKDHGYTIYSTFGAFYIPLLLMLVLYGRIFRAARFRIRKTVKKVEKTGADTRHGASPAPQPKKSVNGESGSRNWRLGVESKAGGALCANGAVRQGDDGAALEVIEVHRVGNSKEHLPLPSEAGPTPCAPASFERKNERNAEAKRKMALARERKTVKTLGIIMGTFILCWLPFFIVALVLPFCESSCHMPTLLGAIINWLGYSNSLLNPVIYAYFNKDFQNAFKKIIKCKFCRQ
Nature of the test: Agonist activity at human 5HT1A expressed in CHO cells coexpressing Galpha16 at 10 uM by calcium mobilization assay. In kind it is functional, cell-based.

The target in test [7] is Transporter (Rattus norvegicus) (UniProt Q63380). The test can be described thus: Induction of NET-mediated norepinephrine release in rat synaptosomes. In kind it is subcellular. The following applies: Brain. The essentials:
as §1

The target in test [8] is 5-hydroxytryptamine receptor 2B (Homo sapiens) (UniProt P41595). Nature of the test: Agonist activity at human 5HT2B expressed in HEK293 cells at 10 uM by calcium mobilization assay. In kind it is functional, cell-based.
In test [9] the target is T3, Sodium-dependent dopamine transporter (Rattus norvegicus, UniProt P23977). The test can be described thus: Inhibition of DAT-mediated dopamine uptake in rat synaptosomes. In kind it is subcellular, Brain. The procedure, abridged: as §1
Test [10] addresses T1, Sodium-dependent serotonin transporter. The test can be described thus: Inhibition of SERT-mediated serotonin uptake in rat synaptosomes. In kind it is subcellular, Brain. The essentials:
as §1

Test [11] has as its target T3, Sodium-dependent dopamine transporter. Nature of the test: Induction of DAT-mediated dopamine release in rat synaptosomes. In kind it is subcellular, Brain. The essentials: as §1
The target of test [12] is Sodium-dependent serotonin transporter (Homo sapiens, UniProt P31645). Nature of the test: Induction of SERT (unknown origin)-mediated serotonin release.
The target of test [13] is Sodium-dependent dopamine transporter (Homo sapiens, UniProt Q01959). The test can be described thus: Inhibition of DAT (unknown origin)-mediated dopamine reuptake.

Each structure is given as a SMILES string. Activity calls are given as the source filed them. The rule behind the calls is not given here. Bounds are passed on as bounds.

5-hydroxytryptamine receptor 2B (Homo sapiens), sequence (P41595 whole entry): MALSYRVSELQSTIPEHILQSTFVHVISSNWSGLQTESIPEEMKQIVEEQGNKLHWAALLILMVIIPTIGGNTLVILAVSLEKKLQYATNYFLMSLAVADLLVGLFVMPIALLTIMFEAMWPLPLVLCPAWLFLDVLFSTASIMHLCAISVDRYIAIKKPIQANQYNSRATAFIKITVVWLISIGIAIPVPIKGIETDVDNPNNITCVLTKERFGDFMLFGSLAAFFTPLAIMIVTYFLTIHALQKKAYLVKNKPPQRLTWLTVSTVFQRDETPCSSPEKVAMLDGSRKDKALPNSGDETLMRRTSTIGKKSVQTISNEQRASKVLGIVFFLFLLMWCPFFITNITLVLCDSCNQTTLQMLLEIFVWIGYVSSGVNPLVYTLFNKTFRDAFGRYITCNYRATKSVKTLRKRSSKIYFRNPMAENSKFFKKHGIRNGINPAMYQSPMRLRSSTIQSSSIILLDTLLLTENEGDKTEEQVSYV
T3 sequence (P23977 whole entry): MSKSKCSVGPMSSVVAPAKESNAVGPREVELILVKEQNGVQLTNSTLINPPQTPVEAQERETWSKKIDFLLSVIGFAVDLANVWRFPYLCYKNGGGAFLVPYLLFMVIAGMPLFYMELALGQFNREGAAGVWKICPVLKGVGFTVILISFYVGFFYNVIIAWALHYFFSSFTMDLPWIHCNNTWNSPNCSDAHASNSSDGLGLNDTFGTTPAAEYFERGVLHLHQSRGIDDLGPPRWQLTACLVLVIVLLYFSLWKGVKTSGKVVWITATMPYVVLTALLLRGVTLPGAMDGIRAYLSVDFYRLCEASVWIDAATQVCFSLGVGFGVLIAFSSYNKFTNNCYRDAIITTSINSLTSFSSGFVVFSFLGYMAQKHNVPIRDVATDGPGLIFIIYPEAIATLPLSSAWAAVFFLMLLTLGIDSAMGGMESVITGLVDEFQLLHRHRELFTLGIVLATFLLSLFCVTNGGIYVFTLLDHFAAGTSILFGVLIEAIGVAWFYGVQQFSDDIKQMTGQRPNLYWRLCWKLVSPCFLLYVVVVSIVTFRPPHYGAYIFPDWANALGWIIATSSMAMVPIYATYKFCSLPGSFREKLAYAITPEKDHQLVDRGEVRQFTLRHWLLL
5-hydroxytryptamine receptor 2A (Homo sapiens), sequence (P28223 whole entry): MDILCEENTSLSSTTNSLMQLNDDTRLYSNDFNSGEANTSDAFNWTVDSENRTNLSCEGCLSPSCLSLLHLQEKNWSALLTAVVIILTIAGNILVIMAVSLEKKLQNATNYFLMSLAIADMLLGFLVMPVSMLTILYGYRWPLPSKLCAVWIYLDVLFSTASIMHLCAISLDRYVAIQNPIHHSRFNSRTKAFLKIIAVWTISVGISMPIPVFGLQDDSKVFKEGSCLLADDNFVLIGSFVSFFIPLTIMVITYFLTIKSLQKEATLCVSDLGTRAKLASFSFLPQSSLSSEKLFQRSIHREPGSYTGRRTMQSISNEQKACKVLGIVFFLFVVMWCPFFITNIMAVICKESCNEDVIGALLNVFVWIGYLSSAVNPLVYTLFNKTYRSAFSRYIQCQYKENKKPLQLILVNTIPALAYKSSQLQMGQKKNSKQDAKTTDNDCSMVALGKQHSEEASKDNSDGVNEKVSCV
T1 sequence (P31652 whole entry): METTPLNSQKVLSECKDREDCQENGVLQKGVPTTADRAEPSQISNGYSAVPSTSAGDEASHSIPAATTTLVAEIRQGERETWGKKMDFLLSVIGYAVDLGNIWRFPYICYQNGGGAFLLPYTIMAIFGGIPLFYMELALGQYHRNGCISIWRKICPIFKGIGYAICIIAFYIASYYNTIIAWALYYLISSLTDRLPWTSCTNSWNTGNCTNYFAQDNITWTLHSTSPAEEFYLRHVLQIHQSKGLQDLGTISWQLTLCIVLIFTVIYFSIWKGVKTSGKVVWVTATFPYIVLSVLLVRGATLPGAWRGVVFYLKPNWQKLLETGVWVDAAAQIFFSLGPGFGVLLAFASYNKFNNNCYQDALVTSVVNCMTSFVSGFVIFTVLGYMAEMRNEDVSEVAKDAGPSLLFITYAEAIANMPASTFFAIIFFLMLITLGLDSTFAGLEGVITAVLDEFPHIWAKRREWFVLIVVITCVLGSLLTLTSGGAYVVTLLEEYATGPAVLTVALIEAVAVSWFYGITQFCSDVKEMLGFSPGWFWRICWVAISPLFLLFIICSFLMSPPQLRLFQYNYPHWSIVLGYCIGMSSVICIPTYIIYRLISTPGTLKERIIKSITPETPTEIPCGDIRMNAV
Transporter (Rattus norvegicus), sequence (Q63380 as listed by the source): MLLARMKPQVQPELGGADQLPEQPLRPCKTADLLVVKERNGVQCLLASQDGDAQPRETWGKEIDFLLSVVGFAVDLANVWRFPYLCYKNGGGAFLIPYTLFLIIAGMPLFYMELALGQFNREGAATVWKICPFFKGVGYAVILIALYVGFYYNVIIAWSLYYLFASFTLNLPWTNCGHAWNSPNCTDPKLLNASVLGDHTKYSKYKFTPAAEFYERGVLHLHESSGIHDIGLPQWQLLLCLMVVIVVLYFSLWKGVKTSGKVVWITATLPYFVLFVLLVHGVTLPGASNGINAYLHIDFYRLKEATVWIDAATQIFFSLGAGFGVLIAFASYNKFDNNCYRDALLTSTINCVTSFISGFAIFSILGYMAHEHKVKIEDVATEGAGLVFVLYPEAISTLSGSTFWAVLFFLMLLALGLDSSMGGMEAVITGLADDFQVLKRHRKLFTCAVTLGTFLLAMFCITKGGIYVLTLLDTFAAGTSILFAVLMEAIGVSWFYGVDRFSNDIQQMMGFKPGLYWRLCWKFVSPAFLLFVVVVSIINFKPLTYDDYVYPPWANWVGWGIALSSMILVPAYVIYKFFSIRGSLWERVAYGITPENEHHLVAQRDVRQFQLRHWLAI
Sodium-dependent serotonin transporter (Homo sapiens, UniProt P31645), sequence (P31645 whole entry): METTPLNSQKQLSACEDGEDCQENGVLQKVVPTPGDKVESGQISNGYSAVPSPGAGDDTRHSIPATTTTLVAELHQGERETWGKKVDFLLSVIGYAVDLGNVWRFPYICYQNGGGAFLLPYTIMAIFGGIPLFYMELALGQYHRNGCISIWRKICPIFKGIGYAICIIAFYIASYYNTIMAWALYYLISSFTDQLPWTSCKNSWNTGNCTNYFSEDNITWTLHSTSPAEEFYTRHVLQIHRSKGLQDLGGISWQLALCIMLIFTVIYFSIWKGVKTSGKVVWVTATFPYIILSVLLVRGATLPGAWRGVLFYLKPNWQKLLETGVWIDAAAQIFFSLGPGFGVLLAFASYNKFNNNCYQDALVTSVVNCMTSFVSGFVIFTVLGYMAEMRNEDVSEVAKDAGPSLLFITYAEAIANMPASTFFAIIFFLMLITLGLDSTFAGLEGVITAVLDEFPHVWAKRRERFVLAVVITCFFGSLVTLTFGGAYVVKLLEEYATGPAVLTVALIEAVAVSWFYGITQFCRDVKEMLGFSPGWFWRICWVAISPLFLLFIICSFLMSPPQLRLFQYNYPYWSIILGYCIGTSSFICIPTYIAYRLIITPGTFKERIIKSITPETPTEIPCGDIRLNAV
Sodium-dependent dopamine transporter (Homo sapiens, UniProt Q01959), sequence (Q01959 whole entry): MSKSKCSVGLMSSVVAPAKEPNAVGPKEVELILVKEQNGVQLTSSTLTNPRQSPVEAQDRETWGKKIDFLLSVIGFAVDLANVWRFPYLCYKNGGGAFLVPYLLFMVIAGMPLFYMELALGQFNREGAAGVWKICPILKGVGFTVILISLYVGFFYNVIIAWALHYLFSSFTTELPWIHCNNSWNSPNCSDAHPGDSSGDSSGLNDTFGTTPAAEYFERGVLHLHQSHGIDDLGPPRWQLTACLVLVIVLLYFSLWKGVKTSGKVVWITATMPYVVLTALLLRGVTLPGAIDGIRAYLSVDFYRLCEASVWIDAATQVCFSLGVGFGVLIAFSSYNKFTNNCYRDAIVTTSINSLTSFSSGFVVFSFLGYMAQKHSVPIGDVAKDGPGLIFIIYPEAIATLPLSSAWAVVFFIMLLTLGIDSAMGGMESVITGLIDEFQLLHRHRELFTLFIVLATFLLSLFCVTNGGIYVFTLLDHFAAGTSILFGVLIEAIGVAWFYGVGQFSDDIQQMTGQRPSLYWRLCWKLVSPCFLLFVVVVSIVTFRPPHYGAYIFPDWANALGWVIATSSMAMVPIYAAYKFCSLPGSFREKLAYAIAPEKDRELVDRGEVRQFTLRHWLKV

By EC50 is commonly meant the midpoint of the concentration-response curve. A word on the IC50: it is the midpoint of a concentration-inhibition curve. As for `COc1cccc(C(=O)C(C)NC2CC2)c1` (stereo not drawn), the outcome in [1], in test [4], in [5], in test [6] and in test [8] was inactive. Moreover, the inhibition result in [2] is “Active”. Moreover, in test [3], the EC50 turned out to be 1010 nM. Also, the result in [7] was Active. 2370 nM corresponded to half-maximal inhibition in [9] (IC50).
As to `CCCC(N)Cc1ccccc1` (stereo not drawn), the result in test [1], in test [4], in test [5], in test [6] and in test [8] was inactive. The inhibition entry in [2] was “Active”. The IC50 in test [10] is greater than 10000 nM; in [9], 2600 nM. In addition, in test [7], the result was Active.
Consider `Cc1ccc(C(=O)C(C)NC2CC2)cc1` (stereo not drawn), for which the outcome in test [1], in test [4], in test [5], in test [6] and in test [8] was inactive. For the same compound, the inhibition entry in test [2] is “Active”. In addition, in test [3], the EC50 is 667 nM. Moreover, the result in test [7] was Active. In test [9], the IC50 is 1100 nM.
Consider `CC(NC1CC1)C(=O)c1ccc(Cl)cc1` (stereo not drawn), for which the result in test [1], in test [4], in test [5], in test [6] and in test [8] was inactive. The inhibition entry in [2] is “Active”. Besides, in [3], a half-maximal response (EC50) required 1630 nM. The result in test [7] was Active. The compound also registered an IC50 in [9] of 2010 nM.
Consider `C[C@H](NC1CC1)C(=O)c1cccc(Cl)c1`, for which the outcome in test [1], in test [4], in test [5], in test [6] and in [8] was inactive. Also, the inhibition result in test [2] is “Active”. In test [3], the EC50 worked out at 562 nM. Also, the outcome in test [7] was Active. Half-maximal inhibition in test [9] (IC50) required 294 nM.
As to `CNC(C)C(=O)c1cccc(Cl)c1` (stereo not drawn), the outcome in test [1], in test [4], in test [5], in [6] and in test [8] was inactive. Besides, the inhibition entry in test [2] is “Active”. Moreover, the EC50 in test [3] amounted to 410 nM; in [11], 46.8 nM. In [7], the result was Active.
As for `CCCNC(C)C(=O)c1cccc(Cl)c1` (stereo not drawn), the outcome in test [1], in [4], in test [5], in test [6] and in test [8] was inactive. Besides, the inhibition result in [2] is “Active”. Also, the IC50 is greater than 10000 nM in test [10] and 793 nM in test [9]. Moreover, in [7], the outcome was Active.
Consider `CC(NC1CC1)C(=O)c1cccc(Br)c1` (stereo not drawn), for which the outcome in [1], in test [4], in [5], in test [6] and in test [8] was inactive. The inhibition result in [2] was “Active”. In [3], this compound displayed an EC50 of 621 nM. Besides, the result in test [7] was Active. For the same compound, the IC50 in [9] is 386 nM.
On to `C[C@@H](NC1CC1)C(=O)c1cccc(Cl)c1`, for which the outcome in test [1], in test [4], in [5], in test [6] and in test [8] was inactive. The inhibition result in test [2] was “Active”. For the same compound, it took 733 nM to reach a half-maximal effect in test [3] (EC50). Moreover, in test [7], the outcome was Active. The IC50 in test [9] is 369 nM.
Take `CC(NC1CC1)C(=O)c1ccc(Cl)c(Cl)c1` (stereo not drawn): the result in [1], in [4], in test [5], in test [6] and in test [8] was inactive. Moreover, the inhibition entry in test [2] is “Active”. For the same compound, in [3], it took 356 nM to reach a half-maximal effect (EC50). For the same compound, the outcome in test [7] was Active. The IC50 in test [9] stood at 425 nM.
As for `CC(NC1CC1)C(=O)c1cccc(Cl)c1` (stereo not drawn), the result in test [1], in test [4], in test [5], in test [6] and in [8] was inactive. In test [2], the inhibition result is “Active”. The EC50 in test [3] was determined as 1330 nM. Further, the outcome in test [7] was Active. Further, the IC50 in test [9] is 533 nM.
As to `CCC(Cc1ccccc1)NC` (stereo not drawn), the outcome in test [1], in test [4], in test [5], in test [6] and in test [8] was inactive. Besides, the inhibition entry in test [2] is “Active”. Also, the EC50 in test [3] was determined as 4700 nM; in test [11], 225 nM. Also, the result in test [7] was Active.
Regarding `CCC(NC)C(=O)c1ccccc1` (stereo not drawn), the outcome in [1], in test [4], in [5], in test [6] and in [8] was inactive. For the same compound, the inhibition entry in [2] was “Active”. The compound further showed an IC50 in test [10] greater than 10000 nM. This compound yielded an EC50 in [11] of 411 nM. The outcome in test [7] was Active.
Broadly, the Ki is a dissociation constant, usually derived from enzyme kinetics or from competition with a known ligand. The low end stands for higher affinity, the high end for lower affinity. `CCNC(C)C(=O)c1ccccc1` (stereo not drawn) had an EC50 in test [12] of 2120 nM. In addition, the Ki in test [13] was determined as 1010 nM.
With `Cc1cccc(C(=O)C(C)NC2CC2)c1` (stereo not drawn), the result in test [1], in test [4], in test [5], in [6] and in test [8] was inactive. Also, the inhibition entry in [2] is “Active”. This compound also registered an EC50 in test [3] of 1070 nM. In addition, in test [7], the outcome was Active. The compound further came in with an IC50 in test [9] of 1100 nM.
Take `CCNC(C)C(=O)c1cccc(Cl)c1` (stereo not drawn): the result in test [1], in test [4], in test [5], in [6] and in [8] was inactive. Moreover, in test [2], the inhibition entry is “Active”. Further, the IC50 in test [10] was greater than 10000 nM; in [9] it was 5920 nM. Also, the outcome in test [7] was Active.
`CC(N)Cc1cccc(Cl)c1` (stereo not drawn): the result in [1], in [4], in [5], in [6] and in test [8] was inactive. The inhibition entry in test [2] was “Active”. Moreover, the outcome in test [7] was Active.
For `Cc1ccc(C(=O)C(C)NC2CC2)cc1Cl` (stereo not drawn), the result in test [1], in [4], in test [5], in test [6] and in test [8] was inactive. For the same compound, the inhibition result in test [2] was “Active”. Also, in test [3], a half-maximal effect (EC50) was put at 181 nM. The result in [7] was Active. In test [9], this compound returned an IC50 of 592 nM.
